ChEMBL document CHEMBL4373711, “Development of 3,5-Dinitrophenyl-Containing 1,2,4-Triazoles and Their Trifluoromethyl Analogues as Highly Efficient Antitubercular Agents Inhibiting Decaprenylphosphoryl-β-d-ribofuranose 2'-Oxidase” (J Med Chem, 2019)
Converted amounts (≈) assume the structure as drawn. The source made the active and inactive calls. The calls are words filed in the database; no cut-off is given here.

Assays:
[1] = test system: Mycobacterium tuberculosis; assay: Antimycobacterial activity against Mycobacterium tuberculosis H37Rv CNCTC My 331/88 after 14 days; format: functional; conditions: H37Rv CNCTC My 331/88, 336 h
How it was run: (§1)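 M. tuberculosis strains (H37Rv and clinical MDR/XDR isolates) tested by microdilution in Šula's semisynthetic medium. Compounds were dissolved in DMSO and tested at 32 to 0.03 µM in twofold steps. Inoculum was a 1.0 McFarland suspension diluted 10-3. Plates were incubated at 37 °C and read at 14 and 21 days.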

[2] = test system: Mycobacterium tuberculosis; assay: Antimycobacterial activity against Mycobacterium tuberculosis H37Rv CNCTC My 331/88 after 21 days; format: functional; conditions: H37Rv CNCTC My 331/88, 504 h; how it was run: as §1
[3] = test system: Mycobacterium avium; assay: Antimycobacterial activity against Mycobacterium avium CNCTC My 330/88 after 14 days; format: functional; conditions: CNCTC My 330/88, 336 h
How it was run: (§2)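 M. avium was tested by microdilution in Šula's semisynthetic medium, with compounds dissolved in DMSO and serially diluted from 1000 down to 1. Inoculum was a 1.0 McFarland suspension diluted 10-5. Plates were incubated at 37 °C and read at 14 and 21 days. […] Isoniazid and rifampicin served as standards.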

[4] = test system: Mycobacterium avium; assay: Antimycobacterial activity against Mycobacterium avium CNCTC My 330/88 after 21 days; format: functional; conditions: CNCTC My 330/88, 504 h; how it was run: as §2
[5] = test system: Mycobacterium kansasii; assay: Antimycobacterial activity against Mycobacterium kansasii CNCTC My 235/80 after 7 days; format: functional; conditions: CNCTC My 235/80, 168 h
How it was run: (§3)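 Microdilution in Šula's semisynthetic medium; compounds in DMSO at 32–0.03 µM. Inoculum from 1.0 McFarland suspension diluted 10-4. […] Isoniazid and rifampicin as reference drugs.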

[6] = test system: Mycobacterium kansasii; assay: Antimycobacterial activity against Mycobacterium kansasii CNCTC My 235/80 after 14 days; format: functional; conditions: CNCTC My 235/80, 336 h; how it was run: as §3
[7] = test system: Mycobacterium kansasii; assay: Antimycobacterial activity against Mycobacterium kansasii CNCTC My 235/80 after 21 days; format: functional; conditions: CNCTC My 235/80, 504 h; how it was run: as §3
[8] = test system: Mycobacterium kansasii; assay: Antimycobacterial activity against Mycobacterium kansasii 6509/96 after 7 days; format: functional; conditions: 6509/96, 168 h; how it was run: as §3
[9] = test system: Mycobacterium kansasii; assay: Antimycobacterial activity against Mycobacterium kansasii 6509/96 after 14 days; format: functional; conditions: 6509/96, 336 h; how it was run: as §3
[10] = test system: Mycobacterium kansasii; assay: Antimycobacterial activity against Mycobacterium kansasii 6509/96 after 21 days; format: functional; conditions: 6509/96, 504 h; how it was run: as §3
[11] = test system: Staphylococcus aureus; assay: Antibacterial activity against Staphylococcus aureus subsp. aureus ATCC 29213 CCM 4223 at highest concentration measured after 24 to 48 hrs by alamar blue dye based broth microdilution assay; format: functional, organism-based
[12] = test system: Staphylococcus aureus; assay: Antibacterial activity against methicillin-resistant Staphylococcus aureus subsp. aureus ATCC 43300 CCM 4750 at highest concentration measured after 24 to 48 hrs by alamar blue dye based broth microdilution assay; format: functional, organism-based
[13] = test system: Staphylococcus epidermidis; assay: Antibacterial activity against Staphylococcus epidermidis at highest concentration measured after 24 to 48 hrs by alamar blue dye based broth microdilution assay; format: functional, organism-based
[14] = test system: Enterococcus faecalis; assay: Antibacterial activity against Enterococcus faecalis ATCC 29212 CCM 4224 at highest concentration measured after 24 to 48 hrs by alamar blue dye based broth microdilution assay; format: functional, organism-based
[15] = test system: Escherichia coli; assay: Antibacterial activity against Escherichia coli ATCC 25922 CCM 3954 at highest concentration measured after 24 to 48 hrs by alamar blue dye based broth microdilution assay; format: functional, organism-based
[16] = test system: Klebsiella pneumoniae; assay: Antibacterial activity against Klebsiella pneumoniae at highest concentration measured after 24 to 48 hrs by alamar blue dye based broth microdilution assay; format: functional, organism-based
[17] = test system: Serratia marcescens; assay: Antibacterial activity against Serratia marcescens at highest concentration measured after 24 to 48 hrs by alamar blue dye based broth microdilution assay; format: functional, organism-based
[18] = test system: Pseudomonas aeruginosa; assay: Antibacterial activity against Pseudomonas aeruginosa ATCC 27853 CCM 3955 at highest concentration measured after 24 to 48 hrs by alamar blue dye based broth microdilution assay; format: functional, organism-based
[19] = test system: Candida albicans; assay: Antifungal activity against Candida albicans ATCC 24433 CCM 8320 at highest concentration measured after 24 to 48 hrs by alamar blue dye based broth microdilution assay; format: functional, organism-based
[20] = test system: Pichia kudriavzevii; assay: Antifungal activity against Candida krusei ATCC 6258 CCM8271 at highest concentration measured after 24 to 48 hrs by alamar blue dye based broth microdilution assay; format: functional, organism-based
[21] = test system: Candida parapsilosis; assay: Antifungal activity against Candida parapsilosis ATCC 22019 CCM 8260 at highest concentration measured after 24 to 48 hrs by alamar blue dye based broth microdilution assay; format: functional, organism-based
[22] = test system: Candida tropicalis; assay: Antifungal activity against Candida tropicalis ATCC 750 CCM 8264 at highest concentration measured after 24 to 48 hrs by alamar blue dye based broth microdilution assay; format: functional, organism-based
[23] = test system: Aspergillus fumigatus; assay: Antifungal activity against Aspergillus fumigatus ATCC 204305 at highest concentration measured after 24 to 48 hrs by alamar blue dye based broth microdilution assay; format: functional, organism-based
[24] = test system: Aspergillus flavus; assay: Antifungal activity against Aspergillus flavus CCM 8363 at highest concentration measured after 24 to 48 hrs by alamar blue dye based broth microdilution assay; format: functional, organism-based
[25] = test system: Lichtheimia corymbifera; assay: Antifungal activity against Lichtheimia corymbifera CCM 8077 at highest concentration measured after 24 to 48 hrs by alamar blue dye based broth microdilution assay; format: functional, organism-based
[26] = test system: Trichophyton interdigitale; assay: Antifungal activity against Trichophyton interdigitale ATCC 9533 CCM 8377 at highest concentration measured after 72 to 120 hrs by alamar blue dye based broth microdilution assay; format: functional
[27] = test system: HepG2; assay: Cytotoxicity against human HepG2 cells assessed as reduction in cell viability after 48 hrs by CellTiter 96 aqueous one solution assay; format: cell-based; conditions: HepG2, 48 h
[28] = Cytotoxicity against human HepG2 cells assessed as cell viability at 30 uM after 48 hrs by CellTiter 96 aqueous one solution assay relative to control; format: cell-based; conditions: read-out: Activity
How it was run: (§4)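 HepG2 (DMEM, 10% FBS, 1 mM pyruvate) or A431 (DMEM, 10% FBS) seeded 10,000 cells/well, 24 h at 37 °C, 5% CO2, then 30 µM compound for 48 h. MTS reagent 60 min, absorbance 490 nm, background subtracted; 0.1% DMSO vehicle = 100%, 10% SDS = 0% viability.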

[29] = test system: A-431; assay: Cytotoxicity against human A431 cells assessed as reduction in cell viability after 48 hrs by CellTiter 96 aqueous one solution assay; format: cell-based; conditions: A-431, 48 h
[30] = Cytotoxicity against human A431 cells assessed as cell viability at 30 uM after 48 hrs by CellTiter 96 aqueous one solution assay relative to control; format: cell-based, A-431; conditions: read-out: Activity; how it was run: as §4

SMILES | MIC99 [1] | MIC99 [2] | MIC99 [3] | MIC99 [4] | MIC99 [5] | MIC99 [6] | MIC99 [7] | MIC99 [8] | MIC99 [9] | MIC99 [10] | Activity [11] | Activity [12] | Activity [13] | Activity [14] | Activity [15] | Activity [16] | Activity [17] | Activity [18] | Activity [19] | Activity [20] | also measured
O=[N+]([O-])c1cc(CSc2nnc(-c3ccccc3)n2-c2ccc(Cl)c(Cl)c2)cc([N+](=O)[O-])c1 | 1 µM (≈ 0.502 µg/mL) | 2 µM (≈ 1 µg/mL) | 125 µM (≈ 62.8 µg/mL) | 125 µM (≈ 62.8 µg/mL) | 0.5 µM (≈ 0.251 µg/mL) | 1 µM (≈ 0.502 µg/mL) | 2 µM (≈ 1 µg/mL) | 0.5 µM (≈ 0.251 µg/mL) | 1 µM (≈ 0.502 µg/mL) | 2 µM (≈ 1 µg/mL) | inactive | inactive | inactive | inactive | inactive | inactive | inactive | inactive | inactive | inactive | Activity [21]: inactive; Activity [22]: inactive; Activity [23]: inactive; Activity [24]: inactive; Activity [25]: inactive; Activity [26]: inactive; IC50 [27]: > 30 µM; viability at 48 h, 30 µM [28]: 134%; IC50 [29]: > 30 µM; viability at 48 h, 30 µM [30]: 136%
COc1ccc(CSc2nnc(-c3cc([N+](=O)[O-])cc([N+](=O)[O-])c3)n2C)cc1 | 0.25 µM (≈ 0.1 µg/mL) | 0.5 µM (≈ 0.201 µg/mL) | 16 µM (≈ 6.42 µg/mL) | 16 µM (≈ 6.42 µg/mL) | 1 µM (≈ 0.401 µg/mL) | 2 µM (≈ 0.803 µg/mL) | 4 µM (≈ 1.61 µg/mL) | 2 µM (≈ 0.803 µg/mL) | 2 µM (≈ 0.803 µg/mL) | 2 µM (≈ 0.803 µg/mL) | inactive | inactive | inactive | inactive | inactive | inactive | inactive | inactive | inactive | inactive | Activity [21]: inactive; Activity [22]: inactive; Activity [23]: inactive; Activity [24]: inactive; Activity [25]: inactive; Activity [26]: inactive; IC50 [27]: > 30 µM; viability at 48 h, 30 µM [28]: 107%; IC50 [29]: > 30 µM; viability at 48 h, 30 µM [30]: 104%
O=[N+]([O-])c1cc(-c2nnc(SCc3ccc(Cl)cc3)n2Cc2ccccc2)cc(C(F)(F)F)c1 | 0.5 µM (≈ 0.252 µg/mL) | 0.5 µM (≈ 0.252 µg/mL) | 250 µM (≈ 126 µg/mL) | 250 µM (≈ 126 µg/mL) | 0.5 µM (≈ 0.252 µg/mL) | 0.5 µM (≈ 0.252 µg/mL) | 0.5 µM (≈ 0.252 µg/mL) | 0.5 µM (≈ 0.252 µg/mL) | 0.5 µM (≈ 0.252 µg/mL) | 0.5 µM (≈ 0.252 µg/mL) | inactive | inactive | inactive | inactive | inactive | inactive | inactive | inactive | inactive | inactive | Activity [21]: inactive; Activity [22]: inactive; Activity [23]: inactive; Activity [24]: inactive; Activity [25]: inactive; Activity [26]: inactive; IC50 [27]: > 30 µM; viability at 48 h, 30 µM [28]: 68%; IC50 [29]: > 30 µM; viability at 48 h, 30 µM [30]: 121%
